Data from ChEMBL document CHEMBL1143202.

What was measured:
Rattus norvegicus [1] = species on record: Rattus norvegicus; assay: Effect on ADP/O ratio in Wistar Albino rat liver mitochondria at 25 uM in presence of succinate relative to control; format: functional
In short: (§1)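 Isolated rat liver mitochondria respiring on glutamate or succinate as substrate; oxygen consumption recorded. State 3 is the rate after ADP addition and state 4 the rate after ADP is exhausted. The respiratory control coefficient (RCC) and ADP/O ratio were determined in the same runs. Flavone tested across 25–200 μM.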

Rattus norvegicus [2] = species on record: Rattus norvegicus; assay: Effect on respiratory control coefficient in Wistar Albino rat liver mitochondria at 25 uM in presence of sodium glutamate relative to control; format: functional; in short: as §1
Rattus norvegicus [3] = species on record: Rattus norvegicus; assay: Effect on ADP/O ratio in Wistar Albino rat liver mitochondria at 100 uM in presence of succinate relative to control; format: functional; in short: as §1
Rattus norvegicus [4] = species on record: Rattus norvegicus; assay: Inhibition of NADH dehydrogenase in Wistar Albino rat liver mitochondria at 25 uM relative to control; set-up: scale not given: the % may be the effect or the level left
Rattus norvegicus [5] = species on record: Rattus norvegicus; assay: Effect on ADP/O ratio in Wistar Albino rat liver mitochondria at 25 uM in presence of sodium glutamate relative to control; format: functional; in short: as §1
Rattus norvegicus [6] = species on record: Rattus norvegicus; assay: Effect on oxygen consumption rate in Wistar Albino rat liver mitochondria assessed as inhibition in state 4 respiration at 25 uM in presence of sodium glutamate relative to control; format: functional; set-up: scale not given: the % may be the effect or the level left; in short: as §1
Rattus norvegicus [7] = species on record: Rattus norvegicus; assay: Inhibition of NADH-cytochrome c reductase in Wistar Albino rat liver mitochondria at 25 uM relative to control; set-up: scale not given: the % may be the effect or the level left
Rattus norvegicus [8] = species on record: Rattus norvegicus; assay: Inhibition of NADH-cytochrome c reductase in Wistar Albino rat liver mitochondria at 200 uM relative to control; set-up: scale not given: the % may be the effect or the level left
Rattus norvegicus [9] = species on record: Rattus norvegicus; assay: Effect on oxygen consumption rate in Wistar Albino rat liver mitochondria assessed as inhibition in state 4 respiration at 50 uM in presence of succinate relative to control; format: functional; set-up: scale not given: the % may be the effect or the level left; in short: as §1
Rattus norvegicus [10] = species on record: Rattus norvegicus; assay: Effect on oxygen consumption rate in Wistar Albino rat liver mitochondria assessed as inhibition in state 3 respiration at 75 uM in presence of sodium glutamate relative to control; format: functional; set-up: scale not given: the % may be the effect or the level left; in short: as §1
Rattus norvegicus [11] = species on record: Rattus norvegicus; assay: Inhibition of succinate-cytochrome c reductase in Wistar Albino rat liver mitochondria at 200 uM relative to control; set-up: scale not given: the % may be the effect or the level left
Rattus norvegicus [12] = species on record: Rattus norvegicus; assay: Effect on ADP/O ratio in Wistar Albino rat liver mitochondria at 100 uM in presence of sodium glutamate relative to control; in short: as §1
Liver [13] = assay: Reduction of cytochrome c in rat liver mitochondria in presence of catalase at 200 uM; format: functional; set-up: scale not given: the % may be the effect or the level left
Rattus norvegicus [14] = species on record: Rattus norvegicus; assay: Inhibition of succinate dehydrogenase in Wistar Albino rat liver mitochondria at 50 uM relative to control; set-up: scale not given: the % may be the effect or the level left
Rattus norvegicus [15] = species on record: Rattus norvegicus; assay: Inhibition of ATPase in Wistar Albino rat livers disrupted mitochondria at 100 uM relative to control; set-up: scale not given: the % may be the effect or the level left
Rattus norvegicus [16] = species on record: Rattus norvegicus; assay: Inhibition of cytochrome c oxidase in Wistar Albino rat liver mitochondria at 25 uM relative to control; set-up: scale not given: the % may be the effect or the level left
Rattus norvegicus [17] = species on record: Rattus norvegicus; assay: Inhibition of NADH-cytochrome c reductase in Wistar Albino rat liver mitochondria at 100 uM relative to control; set-up: scale not given: the % may be the effect or the level left
Rattus norvegicus [18] = species on record: Rattus norvegicus; assay: Effect on oxygen consumption rate in Wistar Albino rat liver mitochondria assessed as inhibition in state 4 respiration at 25 uM in presence of succinate relative to control; format: functional; set-up: scale not given: the % may be the effect or the level left; in short: as §1
Rattus norvegicus [19] = species on record: Rattus norvegicus; assay: Inhibition of ATPase in Wistar Albino rat livers intact mitochondria at 25 uM in presence of FCCP relative to control; set-up: scale not given: the % may be the effect or the level left
Rattus norvegicus [20] = species on record: Rattus norvegicus; assay: Inhibition of ATPase in Wistar Albino rat livers intact mitochondria at 100 uM in presence of FCCP relative to control; set-up: scale not given: the % may be the effect or the level left
Rattus norvegicus [21] = species on record: Rattus norvegicus; assay: Inhibition of ATPase in Wistar Albino rat livers disrupted mitochondria at 200 uM relative to control; set-up: scale not given: the % may be the effect or the level left
Rattus norvegicus [22] = species on record: Rattus norvegicus; assay: Effect on oxygen consumption rate in Wistar Albino rat liver mitochondria assessed as inhibition in state 4 respiration at 50 uM in presence of sodium glutamate relative to control; format: functional; set-up: scale not given: the % may be the effect or the level left; in short: as §1
Rattus norvegicus [23] = species on record: Rattus norvegicus; assay: Inhibition of ATPase in Wistar Albino rat livers intact mitochondria at 50 uM in presence of FCCP relative to control; set-up: scale not given: the % may be the effect or the level left
Rattus norvegicus [24] = species on record: Rattus norvegicus; assay: Effect on respiratory control coefficient in Wistar Albino rat liver mitochondria at 25 uM in presence of succinate relative to control; format: functional; in short: as §1
Rattus norvegicus [25] = species on record: Rattus norvegicus; assay: Inhibition of ATPase in Wistar Albino rat livers disrupted mitochondria at 50 uM relative to control; set-up: scale not given: the % may be the effect or the level left
Rattus norvegicus [26] = species on record: Rattus norvegicus; assay: Effect on oxygen consumption rate in Wistar Albino rat liver mitochondria assessed as inhibition in state 4 respiration at 75 uM in presence of succinate relative to control; format: functional; set-up: scale not given: the % may be the effect or the level left; in short: as §1
Rattus norvegicus [27] = species on record: Rattus norvegicus; assay: Effect on oxygen consumption rate in Wistar Albino rat liver mitochondria assessed as inhibition in state 3 respiration at 25 uM in presence of succinate relative to control; format: functional; set-up: scale not given: the % may be the effect or the level left; in short: as §1
Rattus norvegicus [28] = species on record: Rattus norvegicus; assay: Effect on oxygen consumption rate in Wistar Albino rat liver mitochondria assessed as inhibition in state 4 respiration at 100 uM in presence of succinate relative to control; format: functional; set-up: scale not given: the % may be the effect or the level left; in short: as §1
Rattus norvegicus [29] = species on record: Rattus norvegicus; assay: Inhibition of cytochrome c oxidase in Wistar Albino rat liver mitochondria at 75 uM relative to control; set-up: scale not given: the % may be the effect or the level left
Rattus norvegicus [30] = species on record: Rattus norvegicus; assay: Effect on oxygen consumption rate in Wistar Albino rat liver mitochondria assessed as inhibition in state 3 respiration at 75 uM in presence of succinate relative to control; format: functional; set-up: scale not given: the % may be the effect or the level left; in short: as §1
Rattus norvegicus [31] = species on record: Rattus norvegicus; assay: Effect on oxygen consumption rate in Wistar Albino rat liver mitochondria assessed as inhibition in state 3 respiration at 200 uM in presence of sodium glutamate relative to control; format: functional; set-up: scale not given: the % may be the effect or the level left; in short: as §1
Rattus norvegicus [32] = species on record: Rattus norvegicus; assay: Effect on oxygen consumption rate in Wistar Albino rat liver mitochondria assessed as inhibition in state 3 respiration at 50 uM in presence of sodium glutamate relative to control; format: functional; set-up: scale not given: the % may be the effect or the level left; in short: as §1
Rattus norvegicus [33] = species on record: Rattus norvegicus; assay: Effect on respiratory control coefficient in Wistar Albino rat liver mitochondria at 100 uM in presence of sodium glutamate relative to control; format: functional; in short: as §1
Rattus norvegicus [34] = species on record: Rattus norvegicus; assay: Inhibition of ATPase in Wistar Albino rat livers intact mitochondria at 200 uM relative to control; set-up: scale not given: the % may be the effect or the level left
Liver [35] = assay: Reduction of cytochrome c in rat liver mitochondria in presence of SOD at 200 uM; format: functional; set-up: scale not given: the % may be the effect or the level left
Rattus norvegicus [36] = species on record: Rattus norvegicus; assay: Inhibition of ATPase in Wistar Albino rat livers intact mitochondria at 200 uM in presence of FCCP relative to control; set-up: scale not given: the % may be the effect or the level left
Rattus norvegicus [37] = species on record: Rattus norvegicus; assay: Inhibition of ATPase in Wistar Albino rat livers intact mitochondria at 75 uM in presence of FCCP relative to control; set-up: scale not given: the % may be the effect or the level left
Rattus norvegicus [38] = species on record: Rattus norvegicus; assay: Inhibition of ATPase in Wistar Albino rat livers disrupted mitochondria at 25 uM relative to control; set-up: scale not given: the % may be the effect or the level left
Rattus norvegicus [39] = species on record: Rattus norvegicus; assay: Effect on ADP/O ratio in Wistar Albino rat liver mitochondria at 50 uM in presence of succinate relative to control; format: functional; in short: as §1
Rattus norvegicus [40] = species on record: Rattus norvegicus; assay: Effect on ADP/O ratio in Wistar Albino rat liver mitochondria at 75 uM in presence of succinate relative to control; format: functional; in short: as §1
Rattus norvegicus [41] = species on record: Rattus norvegicus; assay: Inhibition of succinate-cytochrome c reductase in Wistar Albino rat liver mitochondria at 100 uM relative to control; set-up: scale not given: the % may be the effect or the level left
Rattus norvegicus [42] = species on record: Rattus norvegicus; assay: Inhibition of NADH-cytochrome c reductase in Wistar Albino rat liver mitochondria at 50 uM relative to control; set-up: scale not given: the % may be the effect or the level left

COc1c(O)cc2oc(-c3ccc(O)c(O)c3)cc(=O)c2c1O
Activity (Rattus norvegicus [1]): 85.8% | Activity (Rattus norvegicus [2]): 73% | Activity (Rattus norvegicus [3]): 74.7% | Activity (Rattus norvegicus [4]): 42% | Activity (Rattus norvegicus [5]): 92.8% | Activity (Rattus norvegicus [6]): 109% | Activity (Rattus norvegicus [7]): 54% | Activity (Rattus norvegicus [8]): 19% | Activity (Rattus norvegicus [9]): 109% | Activity (Rattus norvegicus [10]): 54.9% | Activity (Rattus norvegicus [11]): 18% | Activity (Rattus norvegicus [12]): 88.6% | Activity (Liver [13]): 15% | Activity (Rattus norvegicus [14]): 69% | Activity (Rattus norvegicus [15]): 94% | Activity (Rattus norvegicus [16]): 98% | Activity (Rattus norvegicus [17]): 40% | Activity (Rattus norvegicus [18]): 106% | Activity (Rattus norvegicus [19]): 93% | Activity (Rattus norvegicus [20]): 100% | Activity (Rattus norvegicus [21]): 90% | Activity (Rattus norvegicus [22]): 102% | Activity (Rattus norvegicus [23]): 90% | Activity (Rattus norvegicus [24]): 76.4% | Activity (Rattus norvegicus [25]): 102% | Activity (Rattus norvegicus [26]): 121% | Activity (Rattus norvegicus [27]): 83% | Activity (Rattus norvegicus [28]): 132% | Activity (Rattus norvegicus [29]): 102% | Activity (Rattus norvegicus [30]): 51.2% | Activity (Rattus norvegicus [31]): 19.8% | Activity (Rattus norvegicus [32]): 66% | Activity (Rattus norvegicus [33]): 24.9% | Activity (Rattus norvegicus [34]): 101% | Activity (Liver [35]): 46% | Activity (Rattus norvegicus [36]): 102% | Activity (Rattus norvegicus [37]): 97% | Activity (Rattus norvegicus [38]): 103% | Activity (Rattus norvegicus [39]): 85.4% | Activity (Rattus norvegicus [40]): 81.6% | Activity (Rattus norvegicus [41]): 29% | Activity (Rattus norvegicus [42]): 45%
